Series [1] addresses T1, Muscarinic acetylcholine receptor M1 (Homo sapiens) (UniProt P11229).
T1 sequence (whole entry): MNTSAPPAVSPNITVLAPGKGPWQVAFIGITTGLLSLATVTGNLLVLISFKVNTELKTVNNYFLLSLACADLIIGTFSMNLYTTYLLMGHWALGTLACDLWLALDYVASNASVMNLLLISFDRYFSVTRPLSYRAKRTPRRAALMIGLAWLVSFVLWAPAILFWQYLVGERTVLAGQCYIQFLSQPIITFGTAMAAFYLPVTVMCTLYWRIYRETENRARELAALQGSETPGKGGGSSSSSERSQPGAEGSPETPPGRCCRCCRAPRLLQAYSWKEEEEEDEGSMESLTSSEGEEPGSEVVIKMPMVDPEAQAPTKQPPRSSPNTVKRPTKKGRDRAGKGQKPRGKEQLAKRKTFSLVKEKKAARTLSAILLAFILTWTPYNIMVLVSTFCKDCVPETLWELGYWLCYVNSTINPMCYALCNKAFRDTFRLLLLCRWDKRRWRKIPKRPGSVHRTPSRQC
In words: Allosteric modulator activity at human muscarinic M1 receptor expressed in CHO cells assessed as potentiation of acetylcholine-induced calcium mobilization by FLIPR assay. It counts as functional, cell-based. In general terms: Calcium assays in cells follow changes in intracellular calcium, usually with a dye or a luminescent sensor.

Series [2] concerns Plasma. Description: Fraction unbound in human plasma. Format: ADME, cell-free. Summed up:
(§1)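 Binding in rat and human serum/plasma measured by equilibrium dialysis.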

A short description of series [3]: Fraction unbound in rat plasma. It counts as ADME, cell-free. Summed up: as §1
The species named for series [4] is Homo sapiens. Description: Protein binding in human plasma. Particulars: read-out: PPB (converted).
Series [5] is described as follows: Protein binding in rat plasma. Format: ADME, cell-free. The conditions noted are these: read-out: PPB (converted). Summed up: as §1
The species named for series [6] is Homo sapiens. In words: Protein binding in human plasma. Particulars: read-out: PPB (converted). This is another data set of the same source.
Series [7] is described as follows: Ratio of drug level in brain to plasma in Sprague-Dawley rat at 10 mg/kg, po. Format: ADME, organism-based. Also noted: dose 10 mg/kg, route oral. A digest of the protocol:
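Sprague–Dawley rats dosed orally at 10 mg/kg in 0.5% methocel; brain to plasma level ratio; interanimal variability under 20%.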

A short description of series [8]: Ratio of drug level in rat cerebrospinal fluid to unbound fraction in rat plasma. Format: ADME, CSF/Plasma. Particulars: in vivo.
For series [9], the species on record is Homo sapiens. Description: Fraction unbound in human plasma.
For series [10], the target named is T1, Muscarinic acetylcholine receptor M1 (Homo sapiens). In words: Allosteric modulator activity at human muscarinic M1 receptor expressed in CHO cells assessed as potentiation of acetylcholine-induced calcium mobilization at 1 uM by FLIPR assay. Format: functional, cell-based. A digest of the protocol: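 CHO cells expressing human M1; acetylcholine dose response run with fixed 1 µM potentiator (also 0.01–100 µM series), calcium mobilization by FLIPR; fold left-shift of acetylcholine curve recorded.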

Series [11] has the same target. In words: Agonist activity at human muscarinic M1 receptor expressed in CHO cells assessed as potentiation of acetylcholine-induced calcium mobilization at >= 10 uM by FLIPR assay. Format: functional, cell-based.
Series [12] is described as follows: Plasma concentration in ip dosed mouse after 24 hrs.
The test system of series [13] is Mus musculus. Description: Reversal of cognitive deficits in contextual fear conditioning in mouse at 10 mg/kg, ip after 24 hrs in presence of Scopolamine. Format: functional, organism-based. Set-up: dose 10 mg/kg. A digest of the protocol: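 Mouse contextual fear conditioning (episodic memory model); mice given scopolamine before exposure to novel environment; test agent 10 mg/kg ip; reversal compared with scopolamine-alone group; plasma levels sampled.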

The source made the active and inactive calls. The rule behind the calls is not given here.

Broadly, the Kp is the ratio of the level in a tissue or fluid to that in plasma or blood.

Consider `O=C(O)c1cn(Cc2ccc(-n3cnc4ccccc43)cc2)c2cccc(F)c2c1=O`, for which the Activity in series [1] was found to be 96 nM. The molecule also had a Fu in [2] of 9%. The fraction unbound in series [3] was 0.039; in series [4], 0.084.
With `O=C(O)c1cn(Cc2ccc(-n3nnc4ccccc43)cc2)c2cccc(F)c2c1=O`, the Activity in [1] amounted to 228 nM.
For the molecule `O=C(O)c1cn(Cc2ccc(-n3cccn3)nc2)c2c(F)cccc2c1=O`, the Activity in series [1] was determined as 864 nM.
In the case of `O=C(O)c1cn(Cc2ccc(-n3cccc3)cc2)c2cccc(F)c2c1=O`, the Activity in [1] was 181 nM. The fraction unbound in [5] and in series [6] was 0.003 throughout.
For the molecule `Cc1ccnn1-c1ccc(Cn2cc(C(=O)O)c(=O)c3c(F)cccc32)cc1`, the Activity in series [1] amounted to 2900 nM.
The same measure, in the same setting: to `O=C(O)c1cn(Cc2ccc(-n3cccn3)cc2)c2c(F)cccc2c1=O` belongs 96 nM; to `O=C(O)c1cn(Cc2ccc(-n3ccc(C(F)(F)F)n3)cc2)c2cccc(F)c2c1=O`, 290 nM.
As for `Cc1nn(-c2ccc(Cn3cc(C(=O)O)c(=O)c4c(F)cccc43)cc2)c2ccccc12`, in series [1], the Activity worked out at 620 nM.
For the molecule `O=C(O)c1cn(Cc2ccc(-n3cccn3)cc2)c2cccc(F)c2c1=O`, in series [1], the Activity was found to be 94 nM. Besides, the fraction unbound in [5] is 0.116; in [3], 0.1; in series [6], 0.116; in [9], 0.1. In addition, in [7], the Kp is 0.04. In [8], the Ratio is recorded as 0.05.
Take `Cc1ccn(-c2ccc(Cn3cc(C(=O)O)c(=O)c4c(F)cccc43)cc2)n1`: the Activity in series [1] came to 36 nM. Moreover, the fraction unbound in [5] and in series [6] was 0.057 each time.
For the molecule `O=C(O)c1cn(Cc2ccc(-n3ccnc3)cc2)c2cccc(F)c2c1=O`, in series [1], the Activity is 110 nM. In [4], the fraction unbound was 0.162.
Turning to `O=C(O)c1cn(Cc2ccc(-n3cccn3)cc2)c2c(F)ccc(F)c2c1=O`, the Activity in series [1] was found to be 171 nM. Also, the Kp in series [7] stood at 0.03. Besides, the Ratio in series [8] is recorded as 0.1. The fold change (FC) in [10] stood at 46. Moreover, the outcome in series [11] and in series [13] was Active. For the same molecule, the concentration at 24 h in series [12] amounted to 9 µM. For the same molecule, the fraction unbound in series [4] was 0.043.
Consider `Cc1cn(-c2ccc(Cn3cc(C(=O)O)c(=O)c4c(F)cccc43)cc2)cn1`, for which, in [1], the Activity was 140 nM. In addition, the fraction unbound in series [4] is 0.111.
Consider `O=C(O)c1cn(Cc2ccc(-n3cnc(-c4ccccc4)c3)cc2)c2cccc(F)c2c1=O`, for which the Activity in series [1] came to 39 nM.
For the molecule `O=C(O)c1cn(Cc2ccc(-n3cccn3)cn2)c2c(F)cccc2c1=O`, in series [1], the Activity turned out to be 1400 nM.
As for `O=C(O)c1cn(Cc2ccc(-n3ccc4ncccc43)cc2)c2cccc(F)c2c1=O`, in series [1], the Activity is 150 nM.
On the same count and under the same terms, to `O=C(O)c1cn(Cc2ccc(-n3cccn3)nn2)c2c(F)cccc2c1=O` belongs 24000 nM; to `COc1ccc(Cn2cc(C(=O)O)c(=O)c3ccccc32)cc1`, 660 nM.
For the molecule `O=C(O)c1cn(Cc2ccc(N3CCOC3=O)cc2)c2cccc(F)c2c1=O`, in series [1], the Activity came out at 500 nM. The fraction unbound is 0.116 in [5] and 0.224 in [6].
Turning to `O=C(O)c1cn(Cc2ccc(-n3ccc4ccccc43)cc2)c2cccc(F)c2c1=O`, in [1], the Activity was 250 nM.
Same read-out and setting: the figure for `O=C(O)c1cn(Cc2ccc(N3CCCC3=O)cc2)c2cccc(F)c2c1=O` is 2500 nM.
Take `Cc1nccn1-c1ccc(Cn2cc(C(=O)O)c(=O)c3c(F)cccc32)cc1`: in series [1], the Activity worked out at 920 nM.
`O=C(O)c1cn(Cc2ccc(-n3ccc4cccnc43)cc2)c2cccc(F)c2c1=O`: the Activity in series [1] was found to be 90 nM.
`O=C(O)c1cn(Cc2ccc(-n3ccc4cnccc43)cc2)c2cccc(F)c2c1=O`: the Activity in series [1] amounted to 160 nM. In addition, in series [4], the fraction unbound was 0.031.

(Values after ChEMBL document CHEMBL1156905, “N-heterocyclic derived M1 positive allosteric modulators” (Bioorg Med Chem Lett, 2010).)
